The target in assay [1] is T1, Beta-secretase 1 (Homo sapiens, UniProt P56817). The assay is described as follows: Inhibition of BACE1 in HEK293 cells stably expressing APPSW assessed as reduction in Abeta40 level incubated overnight at 0.0005 to 10 uM by ELISA method. The class given is cell-based. (In general: In an ELISA, binding on a coated surface is turned into a signal by an enzyme label.)

The test system of assay [2] is Rattus norvegicus. The assay is described as follows: Reduction in Abeta40 level in Sprague-Dawley rat CSF at 3 mg/kg, po administered as single dose by immunoassay. The class given is functional. The essentials:
(§1)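 Male Sprague–Dawley rats received a single oral dose. Aβ40 was measured in CSF and brain 4 h later and reported as % reduction. EC50 is expressed as unbound plasma concentration.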

In assay [3] the test system is Rattus norvegicus. Put plainly: Reduction in Abeta40 level in Sprague-Dawley rat CSF at 3 mg/kg, po administered as single dose after 4 hrs by immunoassay. The class given is functional, organism-based. Further details: dose 3 mg/kg. The essentials:
as §1

The test system of the next assay is Rhesus monkey. The assay is described as follows: Reduction in Abeta40 level in rhesus monkey CSF at 5 mg/kg, po administered as single dose by ELISA method. It counts as functional, organism-based. Further details: dose 5 mg/kg. Conditions: Macaca mulatta. The method, boiled down: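 Rhesus monkey time-course PD study after a 5 mg/kg oral dose, with CSF Aβ40 followed over time. An indirect response PK–PD model generated the in vivo unbound plasma IC50.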

Assay [4] deals with T1, Beta-secretase 1. Put plainly: Inhibition of human recombinant BACE1 pre-incubated with enzyme for 60 mins before fluorescent substrate addition FRET method.
Assay [5] relates to Rattus norvegicus. The assay is described as follows: Reduction in Abeta40 level in Sprague-Dawley rat CSF at 10 mg/kg, po administered as single dose by immunoassay. It counts as functional. The essentials: as §1

Calls of active or inactive are those of the source. The calls are words filed in the database; no cut-off is given here.

As a reminder, the IC50 is the midpoint of a concentration-inhibition curve. The inhibition in vivo is how much of the control response was suppressed.

T1 sequence (P56817 whole entry): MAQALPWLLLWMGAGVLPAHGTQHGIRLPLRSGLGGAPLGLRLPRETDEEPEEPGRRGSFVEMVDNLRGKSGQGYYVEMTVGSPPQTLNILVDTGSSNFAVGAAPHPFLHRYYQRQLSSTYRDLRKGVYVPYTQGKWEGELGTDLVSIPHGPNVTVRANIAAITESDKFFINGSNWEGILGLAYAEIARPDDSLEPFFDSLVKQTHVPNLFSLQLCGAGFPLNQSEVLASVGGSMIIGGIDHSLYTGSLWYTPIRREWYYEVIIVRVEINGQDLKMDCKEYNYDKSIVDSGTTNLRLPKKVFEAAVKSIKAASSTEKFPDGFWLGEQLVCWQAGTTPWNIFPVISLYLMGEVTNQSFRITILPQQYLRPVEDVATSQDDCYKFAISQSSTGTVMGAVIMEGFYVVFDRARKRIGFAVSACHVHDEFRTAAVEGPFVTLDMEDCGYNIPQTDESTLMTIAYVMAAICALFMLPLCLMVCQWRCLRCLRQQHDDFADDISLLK

Consider `Cc1cc(-c2cc3c(c(F)n2)Oc2ccc(-c4cccnc4F)cc2[C@@]32COC(N)=N2)ccn1`, for which, on Beta-secretase 1 [1], the IC50 worked out at 12 nM.

`NC1=N[C@@]2(CO1)c1cc(-c3cccnc3F)ccc1Oc1c2cc(C2=CCCCO2)nc1F`: on Beta-secretase 1 [1], the IC50 is 4.8 nM.

`NC1=N[C@@]2(CO1)c1cc(-c3cccnc3F)ccc1Oc1c2cc(-c2ccncc2)nc1F`: the inhibition in vivo at 3 mg/kg in the assay on Rattus norvegicus [2] came out at 36%.

As for `NC1=N[C@@]2(CO1)c1cc(-c3cccnc3F)ccc1Oc1c2cc(N2CCC(F)(F)C2)nc1F`, on Beta-secretase 1 [1], the IC50 came out at 4 nM.

Regarding `NC1=N[C@@]2(CO1)c1cc(-c3cccnc3F)ccc1Oc1c2cc(N2CCOCC2)nc1F`, on Beta-secretase 1 [1], the IC50 turned out to be 5 nM. The inhibition in vivo at 3 mg/kg in the assay with Rattus norvegicus [2] is 69%.

Consider `NC1=N[C@@]2(CO1)c1cc(-c3ncccc3F)ccc1Oc1c2cc(C2=CCCOC2)nc1F`, for which the IC50 on Beta-secretase 1 [1] is 4 nM; on Beta-secretase 1 [4], 0.3 nM. In addition, the inhibition entry in the assay with Rattus norvegicus [3] and in the assay with Rhesus monkey was “Active” each time.

`NC1=N[C@@]2(CO1)c1cc(-c3cccnc3F)ccc1Oc1c2cc(-c2ccccc2)nc1F`: the IC50 on Beta-secretase 1 [1] is 8 nM; at Beta-secretase 1 [4], 0.7 nM. For the same compound, testing at 10 mg/kg in the assay with Rattus norvegicus [5] gave an inhibition in vivo of 75%.

Regarding `NC1=N[C@@]2(CO1)c1cc(-c3cccnc3F)ccc1Oc1c2cc(N2CCC(F)(F)CC2)nc1F`, the IC50 at Beta-secretase 1 [1] came to 6 nM.

With `NC1=N[C@@]2(CO1)c1cc(-c3cccnc3F)ccc1Oc1c2cc(-c2ccnc(F)c2)nc1F`, the IC50 at Beta-secretase 1 [1] was found to be 6.5 nM; at Beta-secretase 1 [4], 0.4 nM. This compound returned an inhibition in vivo at 3 mg/kg with Rattus norvegicus [2] of 58%.

As to `NC1=N[C@@]2(CO1)c1cc(-c3cccnc3F)ccc1Oc1c2cc(N2CC[C@@H](F)C2)nc1F`, the IC50 on Beta-secretase 1 [1] worked out at 3 nM; on Beta-secretase 1 [4] it was 0.2 nM.

With `Cc1cc(-c2cc3c(c(F)n2)Oc2ccc(-c4cccnc4F)cc2[C@@]32COC(N)=N2)on1`, the results for the IC50 on Beta-secretase 1 [1] and on Beta-secretase 1 [4] were 23 nM and 0.3 nM, respectively.

On to `NC1=N[C@@]2(CO1)c1cc(-c3cccnc3F)ccc1Oc1c2cc(C2=CCOCC2)nc1F`, for which the IC50 on Beta-secretase 1 [1] is 4 nM; on Beta-secretase 1 [4] it was 0.3 nM.

These data come from ChEMBL document CHEMBL3393040, “An Orally Available BACE1 Inhibitor That Affords Robust CNS Aβ Reduction without Cardiovascular Liabilities” (ACS Med Chem Lett, 2015).
